In ChEMBL document CHEMBL1123671, “1-Aryl-2-(aminomethyl)cyclopropanecarboxylic acid derivatives. A new series of potential antidepressants” (J Med Chem, 1987):

Experiments:
[1] = Ability to kill 50% of the animals after 24h, when administered perorally; assay type: ADME, organism-based; conditions: mouse, in vivo, po
Mus musculus [2] = test: Antagonism of tetrabenazine-induced ptosis in mice was evaluated after oral administration; assay type: functional
Procedure, shortened: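 Mice dosed orally at various doses (highest 30 mg/kg) 30 min before tetrabenazine 40 mg/kg ip. Blepharoptosis scored 0–2 thirty minutes after tetrabenazine. Group score sums expressed as percentage.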

Mus musculus [3] = test: Potentiation of 5-hydroxytryptophan-induced head twitch in mice after oral administration; assay type: functional
Mus musculus [4] = test: Ability to kill 50% of the animals (administered orally), after sublethal dose of yohimbine (25 mg/Kg) when given subcutaneously.; assay type: functional
Mus musculus [5] = species: Mus musculus; test: Percent increase of the diameter of the test pupil (% mydriasis) in comparison with that of the control pupil.; assay type: functional
Procedure, shortened: (§1)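 One drop (0.1 mL) of a 1% aqueous solution instilled into the left eye of 10 mice; right eye as untreated control. Both pupil diameters measured by ocular micrometer; mean mydriasis given as percent increase of test pupil diameter over control pupil.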

Mus musculus [6] = test: Compound was tested for its ability to kill 50% of the animals after 24h, when administered perorally; assay type: functional; conditions: po
Mus musculus [7] = species: Mus musculus; test: % increase of the diameter of the test pupil (% mydriasis) in comparison with that of the control pupil.; assay type: functional, organism-based; procedure, shortened: as §1

Compound | LD50 at 24 h [1] | ED50 (Mus musculus [2]) | ED50 (Mus musculus [3]) | ED50 (Mus musculus [4]) | Mydriasis (Mus musculus [5]) | LD50 (Mus musculus [6]) | Mydriasis (Mus musculus [7])
CN(C)CCCN1c2ccccc2CCc2ccc(Cl)cc21 [CLOMIPRAMINE] | 556 mg/kg | 9 mg/kg | 37 mg/kg | 5 mg/kg | 38% | – | –
CCOC(=O)[C@@]1(c2ccccc2)CC1CN.Cl (stereo not given in full) | 316 mg/kg | 30 mg/kg | 73 mg/kg | 100 mg/kg | 33% | – | –
CCCN(CCC)C(=O)[C@@]1(c2ccccc2)CC1CN.O=C(O)C(=O)O (stereo not given in full) | 100 mg/kg | 5.5 mg/kg | – | 9 mg/kg | 27% | – | –
CCOC(=O)[C@@]1(c2ccccc2)CC1CN(C)C.Cl (stereo not given in full) | > 1000 mg/kg | 1.4 mg/kg | – | 10 mg/kg | 40% | – | –
CCCCN(C)CC1C[C@@]1(C(=O)OCC)c1ccccc1.Cl (stereo not given in full) | 255 mg/kg | – | – | 27 mg/kg | 61% | – | –
CCOC(=O)[C@@]1(c2ccc(OC)cc2)CC1CN(C)C.Cl (stereo not given in full) | 562 mg/kg | – | – | > 30 mg/kg | 38% | – | –
CCOC(=O)[C@@]1(c2ccccc2)CC1CNC.Cl (stereo not given in full) | 562 mg/kg | – | – | 30 mg/kg | 62% | – | –
CCOC(=O)[C@@]1(c2ccc(Cl)cc2)CC1CN(C)C.Cl (stereo not given in full) | 422 mg/kg | 6 mg/kg | 35 mg/kg | 2 mg/kg | 24% | – | –
CC(C)OC(=O)[C@@]1(c2ccccc2)CC1CN(C)C.Cl (stereo not given in full) | 422 mg/kg | 7 mg/kg | – | 18 mg/kg | 73% | – | –
CCCCCCN(CCCCCC)C(=O)[C@@]1(c2ccccc2)CC1CN.O=C(O)C(=O)O (stereo not given in full) | – | > 30 mg/kg | > 1000 mg/kg | > 100 mg/kg | – | > 1000 mg/kg | Not significant
CC(C)OC(=O)[C@@]1(c2ccc(Cl)cc2)CC1CN.Cl (stereo not given in full) | 255 mg/kg | 8 mg/kg | 50 mg/kg | 2 mg/kg | 23% | – | –
CCN(CC)C(=O)[C@]1(c2ccc(F)cc2)CC1CN.Cl (stereo not given in full) | 422 mg/kg | 10 mg/kg | 50 mg/kg | 5 mg/kg | – | – | Not significant
CCOC(=O)[C@@]1(c2ccccc2)CC1CN1CCCC1.Cl (stereo not given in full) | 562 mg/kg | – | – | > 100 mg/kg | 53% | – | –
CC(C)N(C(=O)[C@@]1(c2ccccc2)CC1CN)C(C)C.Cl (stereo not given in full) | 100 mg/kg | 30 mg/kg | > 30 mg/kg | 15 mg/kg | – | – | Not significant
NCC1C[C@@]1(C(=O)N1CCCC1)c1ccccc1.O=C(O)C(=O)O (stereo not given in full) | 562 mg/kg | 20 mg/kg | > 100 mg/kg | 48 mg/kg | 12% | – | –
Cc1ccc([C@]2(C(=O)OC(C)C)CC2CN)cc1.Cl (stereo not given in full) | 1000 mg/kg | 17 mg/kg | 100 mg/kg | 30 mg/kg | – | – | Not significant
CNCCCN1c2ccccc2CCc2ccccc21 [DESIPRAMINE] | 572 mg/kg | 3 mg/kg | > 100 mg/kg | 2 mg/kg | 46% | – | –
COC(=O)[C@@]1(c2ccccc2)CC1CN(C)C.Cl (stereo not given in full) | 750 mg/kg | 30 mg/kg | – | 29 mg/kg | 60% | – | –

Compound | LD50 at 24 h [1] | ED50 (Mus musculus [2]) | ED50 (Mus musculus [3]) | ED50 (Mus musculus [4]) | Mydriasis (Mus musculus [5]) | LD50 (Mus musculus [6]) | Mydriasis (Mus musculus [7])
CN(C)CCCN1c2ccccc2CCc2ccccc21 [IMIPRAMINE] | – | 5 mg/kg | 60 mg/kg | 7 mg/kg | 61% | – | –
CCN(CC)C(=O)[C@@]1(c2ccccc2)CC1CNC.O=C(O)C(=O)O (stereo not given in full) | 316 mg/kg | 13 mg/kg | > 100 mg/kg | 4 mg/kg | – | – | Not significant
CCOC(=O)[C@@]1(c2ccccc2)CC1CNCc1ccccc1.Cl (stereo not given in full) | 316 mg/kg | – | – | > 30 mg/kg | 16% | – | –
CCN(CC)C(=O)[C@]1(c2ccccc2)C[C@H]1CN.Cl | 237 mg/kg | 0.5 mg/kg | > 100 mg/kg | 0.5 mg/kg | – | – | Not significant
CCOC(=O)[C@@]1(c2ccccc2)CC1CN(C)CCO.O=C(O)/C=C/C(=O)O (stereo not given in full) | > 1000 mg/kg | – | – | 56 mg/kg | 23% | – | –
CCNC(=O)[C@@]1(c2ccccc2)CC1CN.O=C(O)C(=O)O (stereo not given in full) | 316 mg/kg | > 30 mg/kg | > 100 mg/kg | 19 mg/kg | – | – | Not significant
CCOC(=O)[C@@]1(c2ccc(F)cc2)CC1CN(C)C.Cl (stereo not given in full) | 562 mg/kg | 8 mg/kg | – | 12 mg/kg | 76% | – | –
CCOC(=O)[C@@]1(c2ccccc2)CC1CN(CCO)CCO.O=C(O)/C=C\C(=O)O (stereo not given in full) | > 1000 mg/kg | – | – | > 100 mg/kg | – | – | Not significant
CCOC(=O)[C@@]1(c2ccccc2)CC1CN(C)CCc1ccccc1.Cl (stereo not given in full) | 1000 mg/kg | > 30 mg/kg | > 30 mg/kg | 15 mg/kg | 30% | – | –
CCN(CC)C(=O)[C@]1(c2ccc(Cl)cc2)CC1CN.Cl (stereo not given in full) | 422 mg/kg | 9 mg/kg | > 100 mg/kg | 3 mg/kg | 11% | – | –
CCN(CC)C(=O)[C@]1(c2ccccc2)C[C@@H]1CN.Cl [1R,2S-MILNACIPRAN HYDROCHLORIDE] | 562 mg/kg | > 30 mg/kg | > 100 mg/kg | > 100 mg/kg | – | – | Not significant
CCCOC(=O)[C@@]1(c2ccccc2)CC1CN(C)C.O=C(O)/C=C/C(=O)O (stereo not given in full) | 562 mg/kg | 30 mg/kg | > 100 mg/kg | 25 mg/kg | 55% | – | –
C=CCOC(=O)[C@@]1(c2ccccc2)CC1CN(C)C.O=C(O)/C=C/C(=O)O (stereo not given in full) | 1000 mg/kg | – | – | 16 mg/kg | 44% | – | –
CCN(CC)C(=O)[C@]1(c2cccc(Cl)c2)CC1CN.Cl (stereo not given in full) | 100 mg/kg | 0.9 mg/kg | > 10 mg/kg | 3 mg/kg | – | – | Not significant
Cl.NCC1C[C@@]1(C(=O)O)c1ccccc1 (stereo not given in full) | > 1000 mg/kg | > 30 mg/kg | > 100 mg/kg | > 100 mg/kg | – | – | Not significant
CCCCN(CCCC)C(=O)[C@@]1(c2ccccc2)CC1CN.O=C(O)C(=O)O (stereo not given in full) | 562 mg/kg | > 30 mg/kg | > 100 mg/kg | > 100 mg/kg | – | – | Not significant
CCOC(=O)[C@@]1(c2ccccc2)CC1CN(C(C)C)C(C)C.O=C(O)/C=C\C(=O)O (stereo not given in full) | 750 mg/kg | – | – | 70 mg/kg | 49% | – | –
CC(C)OC(=O)[C@@]1(c2ccccc2)CC1CN.Cl (stereo not given in full) | 100 mg/kg | – | 54 mg/kg | 18 mg/kg | 20% | – | –
